Activity calls are given as the source filed them. The rule behind the calls is not given here.
Experiments:
[1] = tested on: A549; assay: Cytotoxicity against human A549 cells assessed as cell growth inhibition at 0.5 to 10 uM incubated for 24 hrs under dark condition by MTT assay; format: functional, cell-based; settings: dose 0.5-10 µM, DDE = dose-dependent effect
Procedure, shortened: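 A549 in DMEM/10% FBS, 7 × 10³ cells/well seeded, overnight at 37 °C, 5% CO₂; treated at 0.5, 1, 2.5, 5, 10 μM without light, buffer control, n = 6. After 24 h, MTT added to a final 0.5 mg mL⁻¹ for 4 h; formazan dissolved in DMSO, A570 read with 660 nm reference; % dead cells calculated against vehicle control.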

[2] = tested on: A549; assay: Cytotoxicity against human A549 cells assessed as cell growth inhibition at 0.5 uM incubated for 24 hrs under light exposure by MTT assay; format: functional, cell-based
Procedure, shortened: (§1)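 A549 plated as for MTT, incubated with compound (0.5 or 1 μM) for 6 h, then irradiated by LED at 42 W m⁻² for 90 min (0.02 kJ cm⁻²). Cells then held 18 h at room temperature and assayed by MTT. Controls were light without compound and compound without light.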

[3] = tested on: A549; assay: Cytotoxicity against human A549 cells assessed as cell growth inhibition at 1 uM incubated for 24 hrs under light exposure by MTT assay; format: functional, cell-based; procedure, shortened: as §1
[4] = tested on: A549; assay: Cytotoxicity against human A549 cells assessed as cell growth inhibition incubated for 24 hrs under light exposure by MTT assay; format: functional, cell-based; settings: A549, 24 h
Procedure, shortened: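 Photocytotoxicity IC₅₀ determination in A549 cells: 6 h compound exposure at 0.1, 0.5, 1, 2.5, 5.0, 10.0, 20.0 μM, then LED light dose of 0.02 kJ cm⁻² and 18 h post-irradiation incubation before MTT read-out. % cell death plotted against log concentration (nM) to derive IC₅₀.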

[5] = Octanol-water partition coefficient, logP of the compound; format: physicochemical
Procedure, shortened: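 ⁶⁸Ga-labelled preparation (100 μL) added to octanol (1.0 mL) and water (900 μL), mixed, centrifuged 2500 rpm for 5 min. Aliquots of each layer counted by NaI(Tl); log P taken as log of organic/aqueous count ratio.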

[6] = Drug uptake in blood of iv dosed Swiss mouse infected with mouse HSDM1C1 cells administered with radiolabeled Gallium-68 measured after 30 mins; format: ADME, organism-based; settings: in vivo, 0.5 h
Procedure, shortened: (§2)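 Fibrosarcoma grown from ~10⁶ HSDM1C1 cells injected subcutaneously on the dorsum, used at ~1 cm tumour diameter; 20–25 g Swiss mice. ⁶⁸Ga-labelled, Sep-Pak-purified preparation (~100 μCi, 3.7 MBq, 150 μL, saline) given i.v. via tail vein. Killed by CO₂ at 30 or 60 min, n = 3; blood by cardiac puncture, organs excised, washed, weighed and counted by NaI(Tl); % IA per g.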

[7] = Drug uptake in blood of iv dosed Swiss mouse infected with mouse HSDM1C1 cells administered with radiolabeled Gallium-68 measured after 60 mins; format: ADME, organism-based; settings: in vivo, 1 h; procedure, shortened: as §2
[8] = Drug uptake in lung of iv dosed Swiss mouse infected with mouse HSDM1C1 cells administered with radiolabeled Gallium-68 measured after 30 mins; format: ADME, organism-based; settings: in vivo, 0.5 h; procedure, shortened: as §2
[9] = Drug uptake in lung of iv dosed Swiss mouse infected with mouse HSDM1C1 cells administered with radiolabeled Gallium-68 measured after 60 mins; format: ADME, organism-based; settings: in vivo, 1 h; procedure, shortened: as §2
[10] = Drug uptake in liver of iv dosed Swiss mouse infected with mouse HSDM1C1 cells administered with radiolabeled Gallium-68 measured after 30 mins; format: ADME, organism-based; settings: in vivo, 0.5 h; procedure, shortened: as §2
[11] = Drug uptake in liver of iv dosed Swiss mouse infected with mouse HSDM1C1 cells administered with radiolabeled Gallium-68 measured after 60 mins; format: ADME, organism-based; settings: in vivo, 1 h; procedure, shortened: as §2
[12] = Drug uptake in spleen of iv dosed Swiss mouse infected with mouse HSDM1C1 cells administered with radiolabeled Gallium-68 measured after 30 mins; format: ADME, organism-based; settings: in vivo, 0.5 h; procedure, shortened: as §2
[13] = Drug uptake in spleen of iv dosed Swiss mouse infected with mouse HSDM1C1 cells administered with radiolabeled Gallium-68 measured after 60 mins; format: ADME, organism-based; settings: in vivo, 1 h; procedure, shortened: as §2
[14] = Drug uptake in kidney of iv dosed Swiss mouse infected with mouse HSDM1C1 cells administered with radiolabeled Gallium-68 measured after 30 mins; format: ADME, organism-based; settings: in vivo, 0.5 h; procedure, shortened: as §2
[15] = Drug uptake in kidney of iv dosed Swiss mouse infected with mouse HSDM1C1 cells administered with radiolabeled Gallium-68 measured after 60 mins; format: ADME, organism-based; settings: in vivo, 1 h; procedure, shortened: as §2
[16] = Drug uptake in tumor of iv dosed Swiss mouse infected with mouse HSDM1C1 cells administered with radiolabeled Gallium-68 measured after 30 mins; format: ADME, organism-based, Neoplasm; settings: in vivo, 0.5 h; procedure, shortened: as §2
[17] = Drug uptake in tumor of iv dosed Swiss mouse infected with mouse HSDM1C1 cells administered with radiolabeled Gallium-68 measured after 60 mins; format: ADME, organism-based, Neoplasm; settings: in vivo, 1 h; procedure, shortened: as §2

SMILES: O=C(O)COc1ccc(-c2c3nc(c(-c4ccc(OCC(=O)O)cc4)c4ccc([nH]4)c(-c4ccc(OCC(=O)O)cc4)c4nc(c(-c5ccc(O)cc5)c5ccc2[nH]5)C=C4)C=C3)cc1
- Activity [1]: Dde
- Activity [2]: Active
- Activity [3]: Active
- IC50 [4]: 5.65 µM
- logP [5]: -1.54
- Ct [6]: 9.97%
- Ct [7]: 6.87%
- Ct [8]: 8.87%
- Ct [9]: 5.33%
- Ct [10]: 23.46%
- Ct [11]: 15.11%
- Ct [12]: 5.52%
- Ct [13]: 3.23%
- Ct [14]: 4.78%
- Ct [15]: 3.35%
- Ct [16]: 2.53%
- Ct [17]: 2.45%

Source: ChEMBL document CHEMBL5104213, “Evaluation of the effect of a cell penetrating peptide (TAT) towards tailoring the targeting efficacy and tumor uptake of porphyrin” (RSC Med Chem, 2022)
